The test system of series [1] is Cortical neurone. The series is described as follows: Induction of IDE levels in Sprague-Dawley rat primary cortical neurons at 5 to 100 uM after 24 hrs by immunoblot analysis. The format is functional, cell-based. Conditions: 1 to 10 uM, in the assay text read “1 to 10 uM” for “5 to 100 uM”. The gist of the method:
(§1)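 Cortical neurons from neonatal Sprague-Dawley rats treated 24 h at 0, 5, 20, 100 μM or 0, 1, 5, 10 μM, with DMSO control. Lysates were immunoblotted on 10% Tris–HCl gels with IDE or NEP antibody (1:1000, 4 °C overnight), nitrocellulose transfer, HRP detection. Intensities normalized to actin; mean ± S.D. of three independent experiments, Student's t-test.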

Series [2] has as its system Cortical neurone. Briefly: Induction of ADAM10 activation in Sprague-Dawley rat primary cortical neurons after 24 hrs by immunoblot analysis. The format is functional, cell-based. In short, it runs like this:
(§2)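 Primary cortical neurons (1-day-old Sprague-Dawley pups, 3–4 day cultures) treated 24 h at 0–100 μM or 0–10 μM, with DMSO control. Lysed in RIPA, protein quantified by BCA, equal amounts run on 10% Tris–HCl gels, nitrocellulose transfer. BACE1 and ADAM10 antibodies each 1:1000 overnight at 4 °C, HRP secondary, chemiluminescence. Mature ADAM10 is the ~60 kDa band. Bands normalized to actin; mean ± S.D., n=3, Student's t-test.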
(A western blot detects proteins with antibodies after separation by electrophoresis.)

Series [3] deals with Cortical neurone. The series is described as follows: Cytotoxicity against Sprague-Dawley rat primary cortical neurons assessed as cell morphology at 10 uM after 24 hrs by MAP2 immunostaining. It is filed as cell-based. In short, it runs like this:
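Cortical neurons from 1-day-old Sprague-Dawley pups, plated on poly-D-lysine at 1 × 10^6 cells/well in DMEM with 10% horse serum, used at 3–4 days in culture. Treated 24 h alongside DMSO control (0.01% or 0.1%). Fixed in 4% paraformaldehyde, blocked with Triton X-100/BSA, MAP-2 (1:50) overnight at 4 °C, rhodamine secondary, imaged by fluorescence microscopy at 40X.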

Series [4] concerns Cortical neurone. Briefly: Induction of NEP levels in Sprague-Dawley rat primary cortical neurons at 5 uM after 24 hrs by immunoblot analysis. It is filed as functional, cell-based. In short, it runs like this: as §1
Series [5] has as its system Cortical neurone. The series is described as follows: Induction of matured ADAM10 level in Sprague-Dawley rat primary cortical neurons after 24 hrs by immunoblot analysis. It is filed as functional, cell-based. In short, it runs like this:
as §2

Series [6] deals with Cortical neurone. Briefly: Reduction of BACE1 expression in Sprague-Dawley rat primary cortical neurons after 24 hrs by immunoblot analysis. The format is functional, cell-based. In short, it runs like this:
as §2

In series [7] the test system is Cortical neurone. Briefly: Cytotoxicity against Sprague-Dawley rat primary cortical neurons assessed as cell death at 100 uM after 24 hrs by MAP2 immunostaining. The format is cell-based. In short, it runs like this:
(§3)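 Neurons from 1-day-old pups were plated at 1 × 10^6 cells/well on poly-D-lysine in DMEM with 10% horse serum, 25 mM glucose, 10 mM HEPES, 2 mM glutamine and antibiotics. Day 3–4 cultures were treated 24 h (vehicle 0.1% DMSO), fixed in 4% paraformaldehyde, blocked (0.1% Triton X-100, 1% BSA), stained with MAP-2 1:50 overnight at 4 °C plus rhodamine secondary, and imaged by fluorescence microscopy (40X).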

Series [8] relates to ADAM10 (alpha-secretase) (Rattus norvegicus). Briefly: Increase in alpha-secretase activity in Sprague-Dawley rat primary cortical neurons assessed as increase in sAPPalpha level by immunoblot analysis. The conditions noted are these: Cerebral cortex neuron.
The test system is the same in series [9]. Briefly: Increase in alpha-secretase activity in Sprague-Dawley rat primary cortical neurons assessed as increase in C83 level by immunoblot analysis. Conditions: Cerebral cortex neuron.
Series [10] deals with Cortical neurone. The series is described as follows: Induction of IDE levels in Sprague-Dawley rat Alzheimer's disease model primary cortical neurons after 24 hrs by immunoblot analysis. The format is functional, cell-based.
Series [11] concerns Cortical neurone. The series is described as follows: Induction of IDE levels in Sprague-Dawley rat primary cortical neurons after 24 hrs by immunoblot analysis. The format is functional, cell-based. In short, it runs like this: as §1
Series [12] has as its system Cortical neurone. The series is described as follows: Cytotoxicity against Sprague-Dawley rat primary cortical neurons assessed as cell morphology at 100 uM after 24 hrs by MAP2 immunostaining. It is filed as cell-based. In short, it runs like this:
as §3

The structures appear in SMILES notation. Activity calls are given as the source filed them. No cut-off for these calls is given here.

Consider `C[C@H]1[C@H](C)CC[C@]2(C(=O)O)CC[C@]3(C)C(=CC[C@@H]4[C@@]5(C)C[C@@H](O)[C@H](O)[C@@](C)(CO)[C@@H]5CC[C@]43C)[C@H]12` [ASIATIC ACID], for which, in series [1], the outcome was inactive. Moreover, the Activity result in series [2] was “Dose-dependent effect”; in series [3], “Non-toxic”; in series [5] it was “Dose-dependent effect”; in series [6], “Dose-dependent effect”. Besides, the result in series [4] was Active.
Turning to `CC1=C(C)C(=O)O[C@@H]([C@](C)(O)[C@H]2CC[C@H]3[C@@H]4[C@@H]5O[C@@H]5[C@@]5(O)CC=CC(=O)[C@]5(C)[C@H]4CC[C@]23C)C1` [WITHANOLIDE A], the Activity entry is “Dose-dependent effect” in series [2]; “Non-toxic” in series [7]; “Dose-dependent effect” in [11]; “Dose-dependent effect” in series [5]; “Non-toxic” in [12]; “Dose-dependent effect” in series [6]. Also, the outcome in series [8], in series [9] and in series [10] was Active.

For the origin of these results see ChEMBL document CHEMBL1177742, “Withanolide A and asiatic acid modulate multiple targets associated with amyloid-beta precursor protein processing and amyloid-beta protein clearance” (J Nat Prod, 2010).
